Data from paper PMC9306928 (Journal of Veterinary Pharmacology and Therapeutics, 2022).
Where two headings read alike, the source gives them in different places. Marks after values point to notes of the source that are not given here.

Assays:
COX‐1/COX‐2 [1] = conditions: cited from earlier work
[2] = test system: PGE2 formation in gastric mucosa; conditions: rat carrageenan model, dose of 40 mg/kg; ref Iñiguez et al. (2010); cited from earlier work
COX‐1/COX‐2 [3] = assay: Selectivity for COX‐2 inhibition; type: cell-based; conditions: dog whole blood, not corrected for blood cell partitioning
Procedure, shortened: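 Selectivity was the quotient of mean IC50 values (six Beagles each) from two canine whole blood assays. One was clotting-induced TXB2 (COX-1; unanticoagulated blood, 1 h, ca 37°C). The other was LPS-induced PGE2 (COX-2; citrated blood, 1 µg/ml LPS, 24 h). Both were read by ELISA and Hill-fitted. IC50 ratios were tested by paired t test, and compounds by one-way ANOVA/Tukey.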

COX‐2 = target: T1, COX‐2 (Canis lupus familiaris, UniProt Q8SPQ9); type: cell-based, dog
T1 sequence (Q8SPQ9 18-604): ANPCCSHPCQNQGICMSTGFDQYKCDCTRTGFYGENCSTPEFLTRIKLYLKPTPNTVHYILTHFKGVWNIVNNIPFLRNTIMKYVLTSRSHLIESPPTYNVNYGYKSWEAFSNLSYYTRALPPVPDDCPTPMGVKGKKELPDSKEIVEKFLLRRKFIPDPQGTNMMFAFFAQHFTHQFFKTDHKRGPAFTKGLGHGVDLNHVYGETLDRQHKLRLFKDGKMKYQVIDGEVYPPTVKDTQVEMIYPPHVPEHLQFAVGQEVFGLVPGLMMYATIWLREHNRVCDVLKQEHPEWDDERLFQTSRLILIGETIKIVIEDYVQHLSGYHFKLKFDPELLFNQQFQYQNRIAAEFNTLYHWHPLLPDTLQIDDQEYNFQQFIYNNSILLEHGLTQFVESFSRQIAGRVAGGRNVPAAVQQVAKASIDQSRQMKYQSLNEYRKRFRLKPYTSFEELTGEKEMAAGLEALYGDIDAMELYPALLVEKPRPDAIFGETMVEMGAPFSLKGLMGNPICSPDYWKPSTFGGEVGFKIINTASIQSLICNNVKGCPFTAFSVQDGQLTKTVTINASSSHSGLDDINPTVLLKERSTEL
Procedure, shortened: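 Citrated blood from three male and three female Beagles was held 4–6 h at ca 2–8°C. Duplicates received test compound at final 100, 30, 10, 3, 1, 0.3, 0.1 or 0 µM (one enantiomer max 30 µM; 0.4% DMSO) with LPS 1 µg/ml final, for 24 h at ca 37°C with orbital agitation. Plasma PGE2 was measured by ELISA (1:1000). Per-dog Hill fits gave IC50 and gamma; IC20/IC80 were derived.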

COX‐1 = target: T2, COX‐1 (Canis lupus familiaris, UniProt Q8HZR1); type: cell-based, dog; conditions: Hill equation fit of TXB2 formation; mean of six dogs
T2 sequence (Q8HZR1 28-603): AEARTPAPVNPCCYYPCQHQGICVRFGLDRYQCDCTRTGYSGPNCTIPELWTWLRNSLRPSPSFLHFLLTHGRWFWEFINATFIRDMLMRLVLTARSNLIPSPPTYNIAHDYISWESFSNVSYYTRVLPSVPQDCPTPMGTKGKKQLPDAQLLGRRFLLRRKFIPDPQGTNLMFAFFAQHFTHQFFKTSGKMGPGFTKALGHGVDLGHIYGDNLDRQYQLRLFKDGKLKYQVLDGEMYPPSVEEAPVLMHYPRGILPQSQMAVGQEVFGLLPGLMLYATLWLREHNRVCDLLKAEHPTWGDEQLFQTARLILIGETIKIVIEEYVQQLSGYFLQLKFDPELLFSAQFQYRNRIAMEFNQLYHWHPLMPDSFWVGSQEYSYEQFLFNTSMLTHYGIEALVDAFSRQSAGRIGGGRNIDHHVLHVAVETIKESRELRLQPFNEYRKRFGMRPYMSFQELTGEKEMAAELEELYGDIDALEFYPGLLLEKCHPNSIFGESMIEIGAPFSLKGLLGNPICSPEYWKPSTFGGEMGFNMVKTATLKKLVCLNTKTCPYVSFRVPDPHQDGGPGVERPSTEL
Procedure, shortened: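 Whole blood from six male Beagles was drawn without anticoagulant and used at once. Duplicate incubations received test compound at final 500, 300, 100, 30, 10, 3, 1 or 0 µM (0.4% v/v DMSO) plus PBS, for 1 h at ca 37°C with gentle shaking. Serum TXB2 was measured by ELISA (1:3000, 412 nm). Per-dog 4-parameter Hill fits gave IC50 and gamma, and IC20/IC80 were calculated from these.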

[4] = ref King et al., 2010, McCann et al., 2004
[5] = whole blood concentration, not corrected for blood cell partitioning

CCc1ccc(Nc2c(F)c(F)cc(F)c2F)c(CC(=O)O)c1 [robenacoxib]
COX‐2 selectivity ratio (COX‐1/COX‐2 [1]; [4]): 129

NS(=O)(=O)c1ccc(N2N=C(C(F)(F)F)C[C@H]2c2ccc(F)cc2F)cc1 [(S)‐(‐)‐Enflicoxib]
inhibition of PGE2 formation in gastric mucosa [2]: 18%
Ratio IC50 (COX‐1/COX‐2) (COX‐1/COX‐2 [3]): 3.77‡
Gamma (sigmoidicity factor), COX‐2 (COX‐2; Hill equation fit of PGE2 formation, mean of six dogs): 2.7
Gamma (sigmoidicity factor), COX‐1 (COX‐1): 1.8

COc1ccc(-c2cc(C(F)F)nn2-c2ccc(S(N)(=O)=O)cc2)cc1F [deracoxib]
COX‐2 selectivity ratio (COX‐1/COX‐2 [1]; [4]): 48.5

NS(=O)(=O)c1ccc(N2N=C(C(F)(F)F)C[C@@H]2c2ccc(F)cc2F)cc1 [(R)‐(+)‐Enflicoxib]
IC50 for COX‐2 inhibition expressed as blood level (COX‐2; [5]): > 12 µg/mL
IC80 for COX‐2 inhibition expressed as blood level (COX‐2; [5]): > 12 µg/mL

CC(C(=O)O)c1ccc2c(c1)[nH]c1ccc(Cl)cc12 (stereo not shown) [carprofen]
COX‐2 selectivity ratio (COX‐1/COX‐2 [1]; ref Briedeau et al., 2001): ~6.5

CC1(C)OC(=O)C(OCC2CC2)=C1c1ccc(S(C)(=O)=O)cc1 [firocoxib]
COX‐2 selectivity ratio (COX‐1/COX‐2 [1]; [4]): 384
